Source: ChEMBL document CHEMBL3526062, “Role of human UDP-glucuronosyltransferases in the biotransformation of the triazoloacridinone and imidazoacridinone antitumor agents C-1305 and C-1311: highly selective substrates for UGT1A10” (Drug Metab Dispos, 2012)

Columns and labels:
Type in all cases: ADME
[1] = target: T1, UDP-glucuronosyltransferase 1A1 (Homo sapiens, UniProt P22309); assay: Drug metabolism assessed as human recombinant UGT1A1-mediated compound formation treated with C-1305 for 60 mins by ESI-MS/UV-vis spectroscopy in presence of 3 mM UDP-GlcUA; conditions: recombinant enzyme, 1 h
T1 sequence (P22309 whole entry): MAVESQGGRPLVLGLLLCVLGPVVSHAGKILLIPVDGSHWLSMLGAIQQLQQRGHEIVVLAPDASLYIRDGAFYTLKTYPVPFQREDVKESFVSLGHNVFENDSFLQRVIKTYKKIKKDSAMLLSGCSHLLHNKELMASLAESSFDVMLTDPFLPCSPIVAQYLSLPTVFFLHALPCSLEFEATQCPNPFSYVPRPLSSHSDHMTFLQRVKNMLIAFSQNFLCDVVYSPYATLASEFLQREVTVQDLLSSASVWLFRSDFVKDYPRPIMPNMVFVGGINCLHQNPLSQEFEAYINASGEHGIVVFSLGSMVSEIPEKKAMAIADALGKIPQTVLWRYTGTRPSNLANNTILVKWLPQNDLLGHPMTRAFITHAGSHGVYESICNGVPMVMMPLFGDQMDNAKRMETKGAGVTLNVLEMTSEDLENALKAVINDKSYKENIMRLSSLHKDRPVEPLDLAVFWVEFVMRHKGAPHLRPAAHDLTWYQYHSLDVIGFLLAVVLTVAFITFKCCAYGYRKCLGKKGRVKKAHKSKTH
How it was run: (§1)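 Recombinant human UGT1A1 or UGT1A9 (5 μg protein), or single-donor human liver or intestinal microsomes (20 μg), incubated in Tris-HCl pH 7.4 with 5 mM MgCl2, 5 mM saccharolactone, 2% DMSO and 100 or 200 μM substrate. Started with UDP-GlcUA, 60 min at 37°C, in triplicate. Product identified by HPLC with positive-ion ESI-MS and UV/Vis spectra, and confirmed by β-glucuronidase hydrolysis.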

[2] = target: T2, UDP-glucuronosyltransferase 1A9 (Homo sapiens, UniProt O60656); assay: Activity of human recombinant UGT1A9 expressed in baculovirus-infected Sf9 cells assessed as enzyme-mediated glucuronidation per mg protein at 300 uM after 60 mins by Michaelis-Menten equation in presence of 3 mM UDP-GlcUA; conditions: sf9, 1 h
T2 sequence (O60656 whole entry): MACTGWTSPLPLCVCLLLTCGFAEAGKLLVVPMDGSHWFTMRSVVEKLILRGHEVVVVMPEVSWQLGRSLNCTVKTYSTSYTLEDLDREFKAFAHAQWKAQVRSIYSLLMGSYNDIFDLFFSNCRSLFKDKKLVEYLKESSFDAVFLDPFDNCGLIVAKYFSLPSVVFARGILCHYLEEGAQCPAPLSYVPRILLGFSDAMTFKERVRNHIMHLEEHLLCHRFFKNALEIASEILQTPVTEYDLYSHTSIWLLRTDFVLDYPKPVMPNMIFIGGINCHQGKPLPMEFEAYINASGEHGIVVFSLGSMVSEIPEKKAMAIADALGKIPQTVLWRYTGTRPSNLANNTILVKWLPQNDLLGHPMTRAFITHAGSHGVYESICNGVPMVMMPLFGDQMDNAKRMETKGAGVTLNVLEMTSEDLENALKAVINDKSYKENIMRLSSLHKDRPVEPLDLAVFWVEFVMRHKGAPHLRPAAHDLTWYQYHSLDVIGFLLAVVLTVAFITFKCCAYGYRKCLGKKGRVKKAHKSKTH

[3] = target: T2, UDP-glucuronosyltransferase 1A9; assay: Drug metabolism assessed as human recombinant UGT1A9-mediated compound formation treated with C-1305 for 60 mins by ESI-MS/UV-vis spectroscopy in presence of 3 mM UDP-GlcUA; conditions: recombinant enzyme, 1 h; how it was run: as §1
[4] = target: T3, UDP-glucuronosyltransferase 1A10 (Homo sapiens, UniProt Q9HAW8); assay: Drug metabolism assessed as human recombinant UGT1A10-mediated compound formation treated with C-1305 for 60 mins by ESI-MS/UV-vis spectroscopy in presence of 3 mM UDP-GlcUA; conditions: recombinant enzyme, 1 h
T3 sequence (Q9HAW8 whole entry): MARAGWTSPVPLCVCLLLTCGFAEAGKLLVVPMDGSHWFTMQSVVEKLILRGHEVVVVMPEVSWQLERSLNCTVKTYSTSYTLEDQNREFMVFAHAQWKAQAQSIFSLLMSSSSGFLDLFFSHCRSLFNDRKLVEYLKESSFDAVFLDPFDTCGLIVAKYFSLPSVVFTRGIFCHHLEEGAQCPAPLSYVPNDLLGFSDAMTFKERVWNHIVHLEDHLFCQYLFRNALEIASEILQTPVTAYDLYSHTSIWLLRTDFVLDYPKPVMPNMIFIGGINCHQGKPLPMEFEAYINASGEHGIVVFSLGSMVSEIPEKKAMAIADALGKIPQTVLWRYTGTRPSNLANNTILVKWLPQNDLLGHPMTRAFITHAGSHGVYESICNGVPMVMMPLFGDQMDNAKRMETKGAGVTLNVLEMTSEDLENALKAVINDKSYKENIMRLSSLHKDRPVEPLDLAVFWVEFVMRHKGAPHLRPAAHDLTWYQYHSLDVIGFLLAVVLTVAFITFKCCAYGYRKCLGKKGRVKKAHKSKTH
How it was run: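 His-tagged recombinant human UGT expressed in baculovirus-infected insect cells, levels normalized by anti-His Western blot; 5 μg membrane protein incubated 60 min at 37°C in […] pH 7.4, 5 mM MgCl2, 5 mM saccharolactone, 2% DMSO, substrate 100 or 200 μM; started with UDP-GlcUA; ethanol stop, centrifuged; supernatant by reversed-phase HPLC-UV/ESI-MS; glucuronide confirmed by β-glucuronidase hydrolysis; triplicate.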

[5] = target: T4, UDP-glucuronosyltransferase 1A7 (Homo sapiens, UniProt Q9HAW7); assay: Drug metabolism assessed as human recombinant UGT1A7-mediated compound formation treated with C-1311 for 60 mins by ESI-MS/UV-vis spectroscopy in presence of 3 mM UDP-GlcUA; conditions: recombinant enzyme, 1 h
T4 sequence (Q9HAW7 whole entry): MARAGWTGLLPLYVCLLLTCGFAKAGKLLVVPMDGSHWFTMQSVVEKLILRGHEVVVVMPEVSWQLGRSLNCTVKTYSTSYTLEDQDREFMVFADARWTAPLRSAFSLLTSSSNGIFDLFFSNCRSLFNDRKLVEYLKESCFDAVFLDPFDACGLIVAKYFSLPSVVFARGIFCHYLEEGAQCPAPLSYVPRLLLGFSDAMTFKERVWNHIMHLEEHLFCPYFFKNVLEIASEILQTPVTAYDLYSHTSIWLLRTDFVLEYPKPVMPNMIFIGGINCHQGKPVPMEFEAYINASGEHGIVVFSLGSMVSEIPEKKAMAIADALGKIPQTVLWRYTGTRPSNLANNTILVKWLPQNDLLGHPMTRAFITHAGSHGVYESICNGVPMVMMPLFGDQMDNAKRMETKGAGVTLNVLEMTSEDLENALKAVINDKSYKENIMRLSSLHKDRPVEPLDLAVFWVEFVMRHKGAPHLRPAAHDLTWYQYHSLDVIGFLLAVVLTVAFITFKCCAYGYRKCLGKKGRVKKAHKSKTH

[6] = target: T1, UDP-glucuronosyltransferase 1A1; assay: Drug metabolism assessed as human recombinant UGT1A1-mediated compound formation treated with C-1311 for 60 mins by ESI-MS/UV-vis spectroscopy in presence of 3 mM UDP-GlcUA; conditions: recombinant enzyme, 1 h

SMILES | Drug metabolism [1] | Drug metabolism [2] [nmol/min/mg] | Drug metabolism [3] | Drug metabolism [4] | Drug metabolism [5] | Drug metabolism [6]
CN(C)CCCNc1ccc2nnn3c4ccc(O)cc4c(=O)c1c23 | metabolite_detected | 0.15 | metabolite_detected | metabolite_detected |  | 
CCN(CC)CCNc1ccc2ncn3c4ccc(O)cc4c(=O)c1c23 [C-1311] |  |  |  |  | metabolite_detected | metabolite_detected
